From ChEMBL document CHEMBL1156234, “Novel 4-(piperidin-4-yl)-1-hydroxypyrazoles as gamma-aminobutyric acid(A) receptor ligands: synthesis, pharmacology, and structure-activity relationships” (J Med Chem, 2010) come the findings set out here.

Some results are limits rather than exact numbers.

Experiment [1] can be described thus: Displacement of [3H]muscimol from GABAA in rat synaptic membrane by scintillation counting. Type of experiment: cell membranes. The gist of the method:
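Rat brain synaptic membrane preparations; native GABAA receptor binding measured by displacement of [3H]muscimol. Ki reported as mean [mean pKi ± SEM] of three to four independent experiments.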
(In a radioligand displacement assay an active substance lowers the binding of a labelled ligand.)

The target of experiment [2] is T1, GABA-A receptor; alpha-1/beta-2/gamma-2 (Homo sapiens, UniProt P14867+P18507+P47870).
T1 sequence (P14867 whole entry): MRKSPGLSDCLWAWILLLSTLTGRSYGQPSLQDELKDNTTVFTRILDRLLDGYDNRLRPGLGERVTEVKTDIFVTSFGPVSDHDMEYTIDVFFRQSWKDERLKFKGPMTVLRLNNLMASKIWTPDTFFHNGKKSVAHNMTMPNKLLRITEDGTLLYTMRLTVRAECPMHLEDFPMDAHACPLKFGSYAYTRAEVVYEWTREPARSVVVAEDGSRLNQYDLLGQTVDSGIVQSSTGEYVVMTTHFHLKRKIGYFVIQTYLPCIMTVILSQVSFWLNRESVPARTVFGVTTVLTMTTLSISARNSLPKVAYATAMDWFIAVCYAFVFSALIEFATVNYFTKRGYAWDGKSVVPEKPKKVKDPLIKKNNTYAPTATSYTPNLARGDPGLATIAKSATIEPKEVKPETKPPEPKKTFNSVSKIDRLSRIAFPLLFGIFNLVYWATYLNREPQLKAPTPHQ
T1 sequence (P47870 whole entry): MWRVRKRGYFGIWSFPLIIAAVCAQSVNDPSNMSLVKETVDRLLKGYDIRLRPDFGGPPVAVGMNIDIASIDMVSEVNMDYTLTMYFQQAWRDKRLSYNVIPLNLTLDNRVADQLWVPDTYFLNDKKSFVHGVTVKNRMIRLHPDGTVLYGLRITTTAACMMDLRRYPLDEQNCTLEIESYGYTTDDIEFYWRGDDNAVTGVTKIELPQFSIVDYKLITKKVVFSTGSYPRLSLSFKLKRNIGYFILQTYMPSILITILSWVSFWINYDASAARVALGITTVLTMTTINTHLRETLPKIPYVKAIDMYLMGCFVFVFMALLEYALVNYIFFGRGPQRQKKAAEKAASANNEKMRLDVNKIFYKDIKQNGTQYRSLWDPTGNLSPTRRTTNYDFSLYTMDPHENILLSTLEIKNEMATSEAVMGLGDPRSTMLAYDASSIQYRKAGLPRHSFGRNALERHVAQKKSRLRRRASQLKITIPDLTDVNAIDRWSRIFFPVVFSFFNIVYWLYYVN
T1 sequence (P18507 whole entry): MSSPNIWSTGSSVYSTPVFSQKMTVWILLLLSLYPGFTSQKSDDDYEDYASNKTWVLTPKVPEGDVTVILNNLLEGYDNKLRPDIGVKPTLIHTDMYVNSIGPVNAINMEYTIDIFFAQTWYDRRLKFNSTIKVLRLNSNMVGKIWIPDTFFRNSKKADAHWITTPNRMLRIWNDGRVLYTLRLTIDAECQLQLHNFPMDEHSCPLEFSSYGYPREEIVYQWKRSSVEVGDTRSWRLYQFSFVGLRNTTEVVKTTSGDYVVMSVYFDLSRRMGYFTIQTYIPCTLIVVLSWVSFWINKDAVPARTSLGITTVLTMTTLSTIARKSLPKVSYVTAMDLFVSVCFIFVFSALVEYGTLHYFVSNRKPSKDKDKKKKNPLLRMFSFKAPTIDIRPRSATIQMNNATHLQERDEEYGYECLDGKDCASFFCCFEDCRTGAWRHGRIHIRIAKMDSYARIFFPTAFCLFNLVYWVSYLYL
The experiment is described as follows: Antagonist activity at human GABAA alpha-1-beta-2-gamma-2 receptor expressed in mouse tsA201 cells by FMP red assay. The experiment is classed as functional, cell-based. In outline:
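Human α1β2γ2S GABAA receptor transiently expressed in tsA201 cells; FLIPR membrane potential (FMP) red assay. […] Compounds tested up to 500 μM. Values given as IC50 [pIC50 ± SEM].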

A short description of experiment [3]: Displacement of [3H]muscimol from GABAA in rat synaptic membrane in presence of 10% DMSO by scintillation counting. The experiment is classed as cell membranes.
For experiment [4], the target named is T1, GABA-A receptor; alpha-1/beta-2/gamma-2. The experiment is described as follows: Agonist activity at human GABAA alpha-1-beta-2-gamma-2 receptor expressed in mouse tsA201 cells at < 500 uM by FMP red assay. Type of experiment: functional, cell-based. In outline:
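Human α1β2γ2S GABA-A receptor transiently expressed in tsA201 cells; agonist-mode FLIPR membrane potential (FMP) red assay measuring the fluorescence change in membrane potential; compounds tested at concentrations up to 500 μM.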

As a reminder, the Ki is a measure of affinity in units of concentration, obtained from inhibition or displacement. In general, pKi refers to −log10 of the Ki, conventionally taken in molar units. In the case of `Br.On1ncc(C2CCNCC2)c1-c1ccccc1`, in experiment [1], the Ki was determined as 22 nM and the negative-log Ki (pKi) was 7.65. For the same molecule, in experiment [2], the IC50 came out at 150 nM.

`Br.Cc1nn(O)cc1C1CCNCC1`: in experiment [1], the Ki is 5000 nM and the pKi worked out at 5.31. The IC50 in experiment [2] turned out to be 66000 nM.

As for `Br.On1cc(C2CCNCC2)c(-c2ccccc2)n1`, in experiment [1], affinity was put at a Ki of 270 nM and the pKi is reported as 6.57. This molecule also returned an IC50 in experiment [2] of 1900 nM.

Regarding `Br.Cc1ccc(-c2nn(O)cc2C2CCNCC2)cc1`, in experiment [1], the Ki came to 320 nM and the pKi was determined as 6.5. In experiment [2], this molecule registered an IC50 of 1400 nM.

As to `Br.On1cc(C2CCNCC2)c(-c2ccc(-c3ccccc3)cc2)n1`, in experiment [1], the Ki is 420 nM and the pKi is on record as 6.39. This molecule also yielded an IC50 in experiment [2] of 1400 nM.

Regarding `Br.On1cc(C2CCNCC2)c(Cc2ccc3ccccc3c2)n1`, in experiment [1], the Ki came to 3 nM and the pKi is 8.55. Also, the IC50 in experiment [2] amounted to 170 nM.

As to `Br.On1nc(Cc2ccc3ccccc3c2)c(C2CCNCC2)c1-c1ccccc1`, in experiment [3], the Ki was found to be 22 nM and the pKi was determined as 7.66.

Consider `Cl.On1cc(C2CCNCC2)cn1`, for which the IC50 in experiment [4] (read-out: IC50) was over 500000 nM; in experiment [4] (read-out: pIC50 (converted)), over 501000 nM. The same molecule returned a Ki in experiment [1] of 10000 nM. Besides, in experiment [1], the negative logarithm of the Ki (pKi) was determined as 4.99.

In experiment [1], `Cl.On1ncc(C2CCNCC2)c1Cc1ccc2ccccc2c1` showed a Ki of 33 nM and a pKi of 7.48. In addition, the IC50 in experiment [2] amounted to 790 nM.

With `Cl.On1ncc(C2CCNCC2)c1Cc1ccc2ccccc2c1Br`, in experiment [3], the Ki amounted to 9.5 nM and the pKi came to 8.07. The molecule further came in with an IC50 in experiment [2] of 480 nM.

As to `Cl.On1ncc(C2CCNCC2)c1-c1cccc(-c2ccccc2)c1`, the IC50 in experiment [2] is 24 nM.

In the case of `Cc1ccccc1-c1nn(O)cc1C1CCNCC1.Cl`, in experiment [1], the Ki is 670 nM and the negative logarithm of the Ki (pKi) amounted to 6.17. The molecule further registered an IC50 in experiment [2] of 2600 nM.

In experiment [1], `Cc1cccc(-c2nn(O)cc2C2CCNCC2)c1.Cl` yielded a Ki of 240 nM and a pKi of 6.62. The molecule also registered an IC50 in experiment [2] of 1900 nM.

In the case of `Cl.On1cc(C2CCNCC2)c(-c2cccc(-c3ccccc3)c2)n1`, in experiment [1], the Ki was found to be 30 nM and the pKi is reported as 7.55. In addition, the IC50 in experiment [2] came to 210 nM.

In experiment [1], `Cl.On1cc(C2CCNCC2)c(Cc2ccccc2)n1` gave a Ki of 360 nM and a pKi of 6.45. For the same molecule, the IC50 in experiment [2] came out at 8300 nM.

In the case of `Cl.On1nc(-c2ccccc2)c(C2CCNCC2)c1Cc1ccc2ccccc2c1`, in experiment [3], the Ki amounted to 1500 nM and the pKi came out at 5.84. Also, in experiment [2], the IC50 came to 3200 nM.

In experiment [1], `Oc1noc(C2CCNCC2)c1Cc1ccc2ccccc2c1` displayed a Ki of 49 nM. The same molecule registered an IC50 in experiment [2] of 1800 nM.

In experiment [1], `Oc1noc(C2CCNCC2)c1Cc1ccc2ccccc2c1Br` displayed a Ki of 10 nM.

With `Oc1noc(C2CCNCC2)c1-c1ccccc1`, the Ki in experiment [1] came to 220 nM.

Turning to `Oc1noc(C2CCNCC2)c1-c1cccc(-c2ccccc2)c1`, affinity in experiment [1] was put at a Ki of 10 nM. Also, in experiment [2], the IC50 stood at 78 nM.
